The nature of experiment [1]: Inhibition of Ixodes ricinus AE expressed in Pichia pastoris after 20 mins. The essentials: (§1)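 Recombinant AE zymogens expressed in Pichia pastoris; SmAE and TvAE1 autoactivated in 0.5 M sodium acetate, 4 mM DTT, pH 4.5, 37 °C, 3 h to overnight; IrAE used without activation. Buffer 0.1 M citrate phosphate, 4 mM DTT, pH 6.8 (SmAE, TvAE1) or pH 5.5 (IrAE). Inhibitor 2.0–0.0002 µM final, 20 min preincubation at room temperature; 10 µM final Cbz-Ala-Ala-Asn-AMC, 20 min; IC50 from RFU/min vs concentration.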

A short description of experiment [2]: Inhibition of Schistosoma mansoni AE expressed in Pichia pastoris after 20 mins. A digest of the protocol: as §1
Experiment [3] is described as follows: Inhibition of Trichomonas vaginalis G3 AE1 expressed in Pichia pastoris after 20 mins. A digest of the protocol: as §1
For experiment [4], the system named is Schistosoma mansoni. In words: Inhibition of Schistosoma mansoni AE assessed as ratio of pseudo-first-order inhibition rate constant to inhibitor concentration. The essentials: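 Autoactivated recombinant SmAE added to six inhibitor concentrations (0–1 µM final) in 0.1 M citrate phosphate, 2 mM DTT, pH 6.8 with 20 µM Cbz-Ala-Ala-Asn-AMC; progress followed every 2 s for 30 min at 25 °C (ex 355, em 460 nm); kobs/[I] by nonlinear regression, corrected for substrate by factor 1.33.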

Experimental findings from ChEMBL document CHEMBL1150273, “Aza-peptidyl Michael acceptors. A new class of potent and selective inhibitors of asparaginyl endopeptidases (legumains) from evolutionarily diverse pathogens” (J Med Chem, 2008) are described below.

Some results are limits rather than exact numbers.

Turning to `C[C@H](NC(=O)OCc1ccccc1)C(=O)N[C@@H](C)C(=O)NN(CC(N)=O)C(=O)/C=C/c1cccnc1`, the IC50 is 15000 nM in experiment [1], over 2000 nM in experiment [2] and 8000 nM in experiment [3].
`C[C@H](NC(=O)OCc1ccccc1)C(=O)N[C@@H](C)C(=O)NN(CC(N)=O)C(=O)/C=C/C(=O)N1CCCCC1`: the half-inhibitory concentration (IC50) in experiment [2] stood at 1000 nM; in experiment [3], 500 nM.
Consider `C[C@H](NC(=O)OCc1ccccc1)C(=O)N[C@@H](C)C(=O)NN(CC(N)=O)C(=O)/C=C/C(=O)N(C)C(Cc1ccccc1)C(=O)N(C)CCc1ccccc1` (some centres not stated), for which the IC50 in experiment [1] worked out at 300 nM; in experiment [2], 750 nM; in experiment [3], 80 nM.
`C[C@H](NC(=O)OCc1ccccc1)C(=O)N[C@@H](C)C(=O)NN(CC(N)=O)C(=O)/C=C/C(=O)N(Cc1ccccc1)Cc1cccc2ccccc12`: the values for the IC50 in experiment [1], in experiment [2] and in experiment [3] were 6 nM, 62 nM and under 1 nM, respectively. In addition, in experiment [4], the Ratio was 6180 M⁻¹ s⁻¹.
For the molecule `C[C@H](NC(=O)OCc1ccccc1)C(=O)N[C@@H](C)C(=O)NN(CC(N)=O)C(=O)/C=C/C(=O)N1CCCc2ccccc21`, the IC50 in experiment [1] worked out at 4 nM; in experiment [2], 70 nM; in experiment [3], 3.5 nM.
Turning to `C[C@H](NC(=O)OCc1ccccc1)C(=O)N[C@@H](C)C(=O)NN(CC(N)=O)C(=O)/C=C/C(=O)Nc1ccccc1`, the figures for the IC50 in experiment [1], in experiment [2] and in experiment [3] were 10 nM, 700 nM and 20 nM, respectively.
In the same order, the values of `C[C@H](NC(=O)OCc1ccccc1)C(=O)N[C@@H](C)C(=O)NN(CC(N)=O)C(=O)/C=C/C(=O)N1Cc2ccccc2C1` are 4.5 nM, 300 nM and 20 nM.
For `CCOC(=O)/C=C/C(=O)N(CC(N)=O)NC(=O)[C@H](C)NC(=O)[C@H](C)NC(=O)CCCC[C@@H]1SC[C@@H]2NC(=O)N[C@@H]21` the same measures were 2.8 nM, 10 nM and under 10 nM.
In the same order, the values of `C[C@H](NC(=O)OCc1ccccc1)C(=O)N[C@@H](C)C(=O)NN(CC(N)=O)C(=O)/C=C/C(=O)N(Cc1ccco1)Cc1ccco1` are 15000 nM, 900 nM and 5000 nM.
For the molecule `C[C@H](NC(=O)OCc1ccccc1)C(=O)N[C@@H](C)C(=O)NN(CC(N)=O)C(=O)/C=C/C(=O)NCc1ccccc1`, the figures for the IC50 in experiment [1], in experiment [2] and in experiment [3] were 200 nM, 1000 nM and 10 nM, respectively.
Turning to `C[C@H](NC(=O)OCc1ccccc1)C(=O)N[C@@H](C)C(=O)NN(CC(N)=O)C(=O)/C=C/C(=O)N1CC=C(c2ccccc2)CC1`, the IC50 in experiment [1] amounted to 85 nM; in experiment [2], 750 nM; in experiment [3], 10 nM.
In the same order, the values of `COc1ccc(CN(Cc2ccccc2)C(=O)/C=C/C(=O)N(CC(N)=O)NC(=O)[C@H](C)NC(=O)[C@H](C)NC(=O)OCc2ccccc2)cc1` are 12 nM, 90 nM and 2.3 nM.
In the same order, the values of `C[C@H](NC(=O)OCc1ccccc1)C(=O)N[C@@H](C)C(=O)NN(CC(N)=O)C(=O)/C=C/C(=O)NCc1ccc(F)cc1` are 250 nM, 800 nM and 75 nM.
In the case of `C[C@H](NC(=O)OCc1ccccc1)C(=O)N[C@@H](C)C(=O)NN(CC(N)=O)C(=O)/C=C/c1ccco1`, the IC50 in experiment [1] is 7500 nM; in experiment [2], over 2000 nM.
Consider `C[C@H](NC(=O)OCc1ccccc1)C(=O)N[C@@H](C)C(=O)NN(CC(N)=O)C(=O)/C=C/C(=O)N(Cc1ccccc1)c1ccccc1`, for which the figures for the IC50 in experiment [1], in experiment [2] and in experiment [3] were under 1 nM, 70 nM and under 1 nM, respectively.
`C[C@H](NC(=O)OCc1ccccc1)C(=O)N[C@@H](C)C(=O)NN(CC(N)=O)C(=O)/C=C/C(=O)N(C)c1ccccc1`: the IC50 was determined as 1.8 nM in experiment [1], 60 nM in experiment [2] and 5 nM in experiment [3].
Regarding `C[C@H](NC(=O)OCc1ccccc1)C(=O)N[C@@H](C)C(=O)NN(CC(N)=O)C(=O)/C=C/C(=O)N(C)CCc1ccccc1`, the IC50 came to 600 nM in experiment [2] and 50 nM in experiment [3].
Take `C[C@H](NC(=O)OCc1ccccc1)C(=O)N[C@@H](C)C(=O)NN(CC(N)=O)C(=O)/C=C/C(=O)N(Cc1ccccc1)Cc1ccc2ccccc2c1`: the IC50 in experiment [1] was 8 nM; in experiment [2], 70 nM; in experiment [3], 6 nM. Also, the Ratio in experiment [4] worked out at 6100 M⁻¹ s⁻¹.
In the case of `C[C@H](NC(=O)OCc1ccccc1)C(=O)N[C@@H](C)C(=O)NN(CC(N)=O)C(=O)/C=C/C(=O)N(Cc1ccccc1)Cc1ccc(F)cc1`, the figures for the IC50 in experiment [1], in experiment [2] and in experiment [3] were 700 nM, 60 nM and under 1 nM, respectively.
For the molecule `C[C@H](NC(=O)OCc1ccccc1)C(=O)N[C@@H](C)C(=O)NN(CC(N)=O)C(=O)/C=C/C(=O)N1CCc2ccccc2C1`, the figures for the IC50 in experiment [1], in experiment [2] and in experiment [3] were 25 nM, 200 nM and 10 nM, respectively.
In the same order, the values of `CCCCN(CCCC)C(=O)/C=C/C(=O)N(CC(N)=O)NC(=O)[C@H](C)NC(=O)[C@H](C)NC(=O)OCc1ccccc1` are 100 nM, 550 nM and 1000 nM.

The IC50 is the concentration needed to halve the response being measured.
